# Assay results from ChEMBL document CHEMBL3352339, “Implications of N-capped urea/thiourea and C-capped 3-(1-piperazinyl)-1,2-benzisothiazole with bridging Gly-Val/Phe-Gly-Val-Pro as therapeutic targets” (Eur J Med Chem, 2014).
# Starred links: 1 amine or outer side, 2 acyl side, 3 side chain; linkers in the order of their positions; H or OH if unused. Residues, ends and D or L forms follow the SMILES beside them. *: point of attachment. Thiocarbamoyl(4-MeOPh) = COc1ccc(NC(=S)*)cc1; NH(4-MeO-phenyl) = COc1ccc(N*)cc1; X1 = c1ccc2c(N3CCN(*)CC3)nsc2c1; X5 = COc1ccccc1NC(=S)*; CO = O=C([*:1])[*:2]; X6 = Fc1cccc(N*)c1; X3 = COc1ccccc1N*
# Key:
# Xanthomonas oryzae = test: Antibacterial activity against Xanthomonas oryzae at 50 ug/mL incubated for 24 hrs by agar well diffusion method; type: functional; settings: read-out: IZ
# Aspergillus flavus = test: Antifungal activity against Aspergillus flavus at 50 ug/mL incubated for 3 days by agar well diffusion method; type: functional; settings: 72 h, read-out: IZ
# Procedure, shortened: (§1)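 Fungal growth inhibition measured by agar well diffusion, with bavistin as the reference. Records the mean inhibition-zone diameter (mm) around each well.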
# Fusarium oxysporum = test: Antifungal activity against Fusarium oxysporum at 50 ug/mL incubated for 3 days by agar well diffusion method; type: functional; settings: 72 h, read-out: IZ; procedure, shortened: as §1
# Aspergillus niger = test: Antifungal activity against Aspergillus niger at 50 ug/mL incubated for 3 days by agar well diffusion method; type: functional; settings: 72 h, read-out: IZ; procedure, shortened: as §1
# [1] = Antiglycation activity using bovine serum albumin incubated at 37 degC for 7 days by spectrofluorimetry; type: physicochemical
# Procedure, shortened: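 Glycation of bovine serum albumin, with rutin as the reference standard. IC50 values are averages of triplicate runs.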
# Escherichia coli = test: Antibacterial activity against Escherichia coli at 50 ug/mL incubated for 24 hrs by agar well diffusion method; type: functional; settings: read-out: IZ
# Procedure, shortened: (§2)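 Agar well diffusion against the bacterial isolate, with streptomycin as the reference drug. Read-out is the average diameter (mm) of the growth-inhibition zone around the well.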
# Fusarium verticillioides = test: Antifungal activity against Fusarium moniliforme at 50 ug/mL incubated for 3 days by agar well diffusion method; type: functional; settings: 72 h, read-out: IZ; procedure, shortened: as §1
# Urease = Urease (Canavalia ensiformis, UniProt P07374); test: Inhibition of jack bean urease assessed as reduction in ammonia production incubated at 30 degC for 15 mins by indophenol method
# Procedure, shortened: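 Inhibition of jack bean urease, with thiourea as the reference standard. IC50 values are the average of triplicate runs.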
# [2] = Inhibition of sheep stomach parietal cells gastric H+/K+-ATPase activity assessed as reduction in inorganic phosphorus production by Fiske Subbarow's method; type: tissue-based, Ovis aries; settings: read-out: IC50
# Procedure, shortened: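 Inhibition of purified H+/K+-ATPase, with omeprazole as the reference. IC50 is the mean of triplicate runs.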
# Staphylococcus = test: Antibacterial activity against Coagulase positive Staphylococcus at 50 ug/mL incubated for 24 hrs by agar well diffusion method; type: functional; settings: read-out: IZ; procedure, shortened: as §2
# Sequence of Urease (P07374 whole entry): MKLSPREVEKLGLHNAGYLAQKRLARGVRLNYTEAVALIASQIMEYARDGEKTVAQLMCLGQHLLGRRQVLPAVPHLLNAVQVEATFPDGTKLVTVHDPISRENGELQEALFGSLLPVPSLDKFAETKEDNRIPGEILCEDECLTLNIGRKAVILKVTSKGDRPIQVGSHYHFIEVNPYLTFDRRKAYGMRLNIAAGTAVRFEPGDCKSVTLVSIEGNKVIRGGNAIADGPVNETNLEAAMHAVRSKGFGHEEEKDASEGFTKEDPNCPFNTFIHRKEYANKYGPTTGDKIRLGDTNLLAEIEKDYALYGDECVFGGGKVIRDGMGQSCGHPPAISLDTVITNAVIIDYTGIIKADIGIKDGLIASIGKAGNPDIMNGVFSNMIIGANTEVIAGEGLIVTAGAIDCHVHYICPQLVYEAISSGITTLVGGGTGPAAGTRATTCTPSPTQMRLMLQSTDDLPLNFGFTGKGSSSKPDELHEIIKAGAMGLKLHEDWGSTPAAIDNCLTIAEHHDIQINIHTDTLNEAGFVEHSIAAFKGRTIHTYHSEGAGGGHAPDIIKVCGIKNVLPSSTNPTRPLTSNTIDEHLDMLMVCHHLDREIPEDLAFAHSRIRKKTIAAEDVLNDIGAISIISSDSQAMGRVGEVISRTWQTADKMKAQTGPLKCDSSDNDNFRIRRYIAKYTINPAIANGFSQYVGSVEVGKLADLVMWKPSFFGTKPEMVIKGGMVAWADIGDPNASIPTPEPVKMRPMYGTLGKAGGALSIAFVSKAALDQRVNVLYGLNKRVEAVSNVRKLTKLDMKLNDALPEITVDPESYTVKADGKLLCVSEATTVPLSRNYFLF
SMILES,zone of inhibition at 50 µg/mL (Xanthomonas oryzae) [mm],zone of inhibition at 50 µg/mL (Aspergillus flavus) [mm],zone of inhibition at 50 µg/mL (Fusarium oxysporum) [mm],zone of inhibition at 50 µg/mL (Aspergillus niger) [mm],IC50 [1] [µM],zone of inhibition at 50 µg/mL (Escherichia coli) [mm],zone of inhibition at 50 µg/mL (Fusarium verticillioides) [mm],IC50 (Urease) [µM],IC50 [2] [µM],zone of inhibition at 50 µg/mL (Staphylococcus) [mm]
COc1ccccc1NC(=O)NCC(=O)N[C@@H](Cc1ccccc1)C(=O)NCC(=O)N[C@H](C(=O)N1CCC[C@H]1C(=O)N1CCN(c2nsc3ccccc23)CC1)C(C)C ({X3-CO}-GFGVP-X1),22,25,23,24,22,23,26,21,54,23
CC(C)[C@H](NC(=O)CNC(=O)[C@H](Cc1ccccc1)NC(=O)CNC(=O)Nc1cccc(F)c1)C(=O)N1CCC[C@H]1C(=O)N1CCN(c2nsc3ccccc23)CC1 ({X6-CO}-GFGVP-X1),26,29,29,30,50,28,31,43,92,29
COc1ccc(NC(=O)NCC(=O)N[C@H](C(=O)NCC(=O)N[C@H](C(=O)N2CCC[C@H]2C(=O)N2CCN(c3nsc4ccccc34)CC2)C(C)C)C(C)C)cc1 ({NH(4-MeO-phenyl)-CO}-GVGVP-X1),22,26,28,24,21,23,24,21,34,22
COc1ccccc1NC(=S)NCC(=O)N[C@@H](Cc1ccccc1)C(=O)NCC(=O)N[C@H](C(=O)N1CCC[C@H]1C(=O)N1CCN(c2nsc3ccccc23)CC1)C(C)C (X5-GFGVP-X1),22,25,24,24,19,24,26,18,46,24
CC(C)[C@H](NC(=O)CNC(=O)Nc1cccc(F)c1)C(=O)NCC(=O)N[C@H](C(=O)N1CCC[C@H]1C(=O)N1CCN(c2nsc3ccccc23)CC1)C(C)C ({X6-CO}-GVGVP-X1),22,25,24,27,52,24,27,44,88,23
COc1ccc(NC(=O)NCC(=O)N[C@@H](Cc2ccccc2)C(=O)NCC(=O)N[C@H](C(=O)N2CCC[C@H]2C(=O)N2CCN(c3nsc4ccccc34)CC2)C(C)C)cc1 ({NH(4-MeO-phenyl)-CO}-GFGVP-X1),23,28,27,28,19,26,29,17,38,26
COc1ccccc1NC(=S)NCC(=O)N[C@H](C(=O)NCC(=O)N[C@H](C(=O)N1CCC[C@H]1C(=O)N1CCN(c2nsc3ccccc23)CC1)C(C)C)C(C)C (X5-GVGVP-X1),19,22,22,20,20,21,23,20,40,20
COc1ccc(NC(=S)NCC(=O)N[C@H](C(=O)NCC(=O)N[C@H](C(=O)N2CCC[C@H]2C(=O)N2CCN(c3nsc4ccccc34)CC2)C(C)C)C(C)C)cc1 ({Thiocarbamoyl(4-MeOPh)}-GVGVP-X1),25,25,26,24,18,24,26,18,32,24
